# Screening results: PubChem BioAssay, The Scripps Research Institute Molecular Screening Center
# M5 antag: CHRM5 antagonism in calcium assay; AID 624040; P08912; inhibition, % at 3 µM; CHO-hM5 cells, Fluo-8 calcium fluorescence, ACh EC80; 360,000 tested, 0.59% active;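 active = inhibition above a per-plate cutoff, the mean of that plate's test compounds plus 3 SD, cut at about 27% in these data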;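 also: 0% = acetylcholine EC80 with DMSO and 100% = DMSO without agonist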
# Target sequence (P08912 whole entry, looked up): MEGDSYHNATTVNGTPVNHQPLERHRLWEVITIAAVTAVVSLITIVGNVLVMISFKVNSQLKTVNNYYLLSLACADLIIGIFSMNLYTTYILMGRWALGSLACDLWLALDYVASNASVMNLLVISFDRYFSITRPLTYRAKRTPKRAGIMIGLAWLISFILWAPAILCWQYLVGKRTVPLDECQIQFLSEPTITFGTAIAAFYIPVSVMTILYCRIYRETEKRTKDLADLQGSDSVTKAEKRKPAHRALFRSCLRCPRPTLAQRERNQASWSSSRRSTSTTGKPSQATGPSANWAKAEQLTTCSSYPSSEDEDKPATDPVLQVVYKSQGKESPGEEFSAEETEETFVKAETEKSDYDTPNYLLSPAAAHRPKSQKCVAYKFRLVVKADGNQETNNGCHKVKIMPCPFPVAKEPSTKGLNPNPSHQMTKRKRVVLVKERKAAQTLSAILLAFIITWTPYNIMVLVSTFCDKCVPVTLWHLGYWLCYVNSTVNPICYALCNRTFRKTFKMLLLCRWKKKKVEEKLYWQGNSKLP
# M4 ag: CHRM4 agonism in calcium assay | 360,000 tested, 0.14% active | activation, % at 3 µM | AID 624127 | P08173 | CHO-K1 hM4/Gqi5, Fluo-8 calcium fluorescence; vehicle 0%, full acetylcholine response 100%;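 active = activation above the run mean over all test wells plus 3 SD, cut at about 32% in these data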;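 also: peak over basal fluorescence ratio per well then scaled between controls; 0% = DMSO wells and 100% = acetylcholine at EC100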
# CHRM4 antagonist: CHRM4 antagonism in calcium assay. CHO-hM4 cells, ACh EC80, Fluo-8 calcium fluorescence. AID 624125. 360,000 tested, 0.73% active. inhibition, % at 3 µM. P08173;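 active = inhibition above its plate's cutoff, the mean inhibition of sample wells plus 3 SD, cut at about 27% in these data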;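 also: 0% = acetylcholine EC80 with DMSO and 100% = DMSO without agonist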
# M5 ag: CHRM5 agonism in calcium assay; P08912; CHO-K1 hM5 cells, Fluo-8 calcium fluorescence; 0% DMSO wells, 100% maximal acetylcholine response; activation, % at 3 µM; 360,000 tested, 0.19% active;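 active = activation above the run's mean over test compounds plus 3 SD, cut at about 23% in these data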;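 also: signal is peak over basal fluorescence ratio across the kinetic read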
# CHRM5 PAM: potentiates acetylcholine response at human M5 receptor. CHO-K1 hM5, Fluo-8 calcium, ACh EC20 PAM; 0% = ACh EC20, 100% = ACh EC100. activation, % at 3 µM. 360,000 tested, 0.3% active. AID 624038;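 active = activation above the run cutoff, the mean activation of all test compounds plus 3 SD, cut at about 18% in these data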
#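 Measured by: Fluo-8 calcium fluorescence; material: human M5 receptor in CHO-K1 cells; schedule: Post-acetylcholine fluorescence recording 140 s; benchmarks: low control EC20 acetylcholine (0%), high control EC100 acetylcholine (100%); read-out: Max/basal fluorescence ratio as % of EC20–EC100 ACh window; compound: single dose, 3 µM nominal final test concentration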
# CHRM4 PAM: CHRM4 positive allosteric modulation. P08173. CHO-K1 hM4/Gqi5, Fluo-8 calcium fluorescence, ACh EC20; 0% = ACh EC20, 100% = maximal ACh. activation, % at 3 µM. 360,000 tested, 0.4% active. AID 624126;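 active = activation above its plate's cutoff, the mean activation of sample wells plus 3 SD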
# * marks the source's active call; other numbers are inactive results. Most compounds without a hit are left out; they make up all but 1.8% or so of the library.
SMILES,M5 antag,M4 ag,CHRM4 antagonist,M5 ag,CHRM5 PAM,CHRM4 PAM
COc1ccccc1N1CCN(C(=O)c2ccc(CS(=O)(=O)c3ccccc3OC)o2)CC1,7,14,3,34*,-16,-10
CCCCNc1c(-c2ccc(OC)c(Sc3ccc(OC)cc3)c2)nc2ccccn12,27*,17,39*,-3,-31,-8
CC(=O)Nc1cccc(NC(=O)C2CCCN2C(=O)Nc2cccc(C)c2)c1 (stereo not given),2,3,10,1,2,3
CCn1c(C)nc2cc(S(=O)(=O)C(F)(F)C(F)C(F)(F)F)ccc21 (stereo not given),27*,14,4,7,-14,-10
C(=Cc1c[nH]c2ccccc12)c1ccc2ccccc2n1,8,36*,1,19,-7,-10
O=C(CCCCN1CCCCC1)c1ccccc1,10,10,4,-5,-5,-21
CC(C)c1ccc(NC2CCCN(C(=O)CCN3CCCC3=O)C2)cc1 (stereo not given),1,1,-2,-1,4,-3
C[N+]1(CCCOC(=O)C2(c3ccccc3)CCCC2)CCOCC1,87*,1,78*,-6,-19,-39
Cc1ccc(C2N(C)c3ccccc3-c3nc4ccccc4n32)o1 (stereo not given),0,-3,-4,-4,3,7
CC(O)(C#CCN1CCCCCC1)c1ccccc1 (stereo not given),26,15,23,-6,-16,-20
Cc1ccccc1C(=O)NC1CCN(CC(=O)NCc2ccccc2)CC1,8,2,6,-2,7,-1
Cc1cc(C)cc(CC(=O)N2CCC2(C)C(=O)NS(=O)(=O)c2ccccc2)c1 (stereo not given),3,1,7,0,-3,-4
Cc1ccc(-n2nc3ccc(N)cc3n2)cc1C,-15,1,-4,13,21*,16*
O=C(NCc1cccs1)c1ccc(N2CCCC2=O)cc1,6,1,13,-2,22*,1
CC(CC(=O)Nc1nnc(CC(C)(C)C)s1)c1ccccc1 (stereo not given),-8,1,-10,4,22*,2
Cc1ccc(/C=C2\SC(N3CCN(C(c4ccccc4)c4ccccc4)CC3)=NC2=O)o1,38*,1,82*,-7,-19,-44
CCOC(=O)C(=O)Nc1ccc(OCc2ccccc2)cc1,13,7,-3,2,-10,-4
CCCn1cc(CN2CCCC(C(=O)c3cccc(OC(C)C)c3)C2)c(C)n1 (stereo not given),15,3,6,-9,-6,-10
CCOc1ccc(C(=O)NCc2ccco2)cc1OC,6,28,-1,-1,-1,-3
COc1ccc(C2=Nn3c(nnc3-c3ccc(OC)cc3)SC2)cc1,9,3,28*,-5,-5,7
CCOC(=O)c1ccc(C(=O)OCC)nc1,-9,1,-2,-1,21*,1
CCCCC(=O)Nc1ccc2c(c1)nc1n2CCOC1,-5,0,-9,-1,-1,2
O=C([O-])c1ccccc1-[n+]1c(-c2ccccc2)cc(-c2ccccc2)cc1-c1ccccc1,8,0,61*,-13,-8,-14
O=C(/C=C/c1cccc(O)c1)c1cccnc1,8,3,11,3,-1,-10
CCCCC1CCC(C(=O)NCC(c2ccco2)N2CCOCC2)CC1 (stereo not given),3,2,-2,-4,2,1
SMILES,M5 antag,M4 ag,CHRM4 antagonist,M5 ag,CHRM5 PAM,CHRM4 PAM
Cc1cccc(N2CCN(C(=S)NCCc3ccccc3)CC2)c1C,6,1,6,1,-4,-5
CCc1ccc2c(c1)Sc1ccccc1CC2N1CCN(C)CC1 (stereo not given),9,25,33*,-12,-29,-72
C/C(CC(=O)Nc1ccccc1Br)=N\NC(=O)C(=O)N1CCCC1,2,0,1,-6,61*,5
Brc1cccc(-c2nc3c4ccccc4ccn3c2Cc2ccsc2)c1,5,-2,7,-3,-3,-8
COc1ccccc1/C=C/C(=O)OCC(=O)c1c(N)n(C)c(=O)n(C)c1=O,4,1,6,2,19*,8
Cc1cc(-c2ccccc2)[nH]c(=O)c1S(=O)(=O)c1ccc(Cl)cc1,4,0,5,2,-3,6
c1ccc(C(c2ccccc2)c2noc(CN3CCN(CC4CC4)CC3)n2)cc1,24,1,31*,-18,-33,-24
Cc1cccc(N2C(=O)N3[C@H](c4ccc(Cl)cc4)[C@@H]4C(=O)N(C5CCCCC5)C(=O)[C@@H]4[C@]3(Cc3ccc(Cl)cc3)C2=O)c1,-13,2,-15,7,19*,6
COC(=O)[C@H](C)NC(=O)NC(C)CCc1ccccc1 (stereo not given in full),3,2,-1,-2,2,20*
Cc1cccc(OCc2nc(C#N)c(N3CCCC3)o2)c1,-11,0,-11,-4,21*,2
O=C(Nc1nc2ccccc2s1)C1CCN(S(=O)(=O)c2cc([N+](=O)[O-])ccc2Cl)CC1,39*,17,33*,-4,-30,-34
O=C(c1cc(=O)[nH]c2ccccc12)N1CCN(S(=O)(=O)c2ccc(Cl)cc2)CC1,27*,30,10,4,-29,-6
O=C1NC2(Nc3ccccc31)C(=O)Nc1ccc(Br)cc12 (stereo not given),98*,0,-3,-15,-30,-1
O=C(O)C(Cc1c[nH]c2ccccc12)NS(=O)(=O)c1ccc(F)cc1 (stereo not given),-7,1,2,1,0,-6
CC(Sc1nc2ncc(Cl)cc2[nH]1)C(=O)Nc1ccccc1[N+](=O)[O-] (stereo not given),4,1,-16,-4,-16,-2
